The results in this text go back to ChEMBL document CHEMBL4033702, “Challenges in the development of an M4 PAM preclinical candidate: The discovery, SAR, and in vivo characterization of a series of 3-aminoazetidine-derived amides” (Bioorg Med Chem Lett, 2017).

In general, EC50 refers to the concentration at which the effect is half-maximal. As a reminder, the IC50 is the concentration needed to halve the response being measured. A word on the bioavailability: it is the share of a dose that reaches the circulation, judged against a reference dose that is usually intravenous. The solubility is the concentration that dissolves in the medium under given conditions.

Structures are written as SMILES. Values after ≈ are worked out from the molar mass of the structure shown.

The target of data set [1] is T1, Muscarinic acetylcholine receptor M4 (Homo sapiens, UniProt P08173).
T1 sequence (P08173 whole entry): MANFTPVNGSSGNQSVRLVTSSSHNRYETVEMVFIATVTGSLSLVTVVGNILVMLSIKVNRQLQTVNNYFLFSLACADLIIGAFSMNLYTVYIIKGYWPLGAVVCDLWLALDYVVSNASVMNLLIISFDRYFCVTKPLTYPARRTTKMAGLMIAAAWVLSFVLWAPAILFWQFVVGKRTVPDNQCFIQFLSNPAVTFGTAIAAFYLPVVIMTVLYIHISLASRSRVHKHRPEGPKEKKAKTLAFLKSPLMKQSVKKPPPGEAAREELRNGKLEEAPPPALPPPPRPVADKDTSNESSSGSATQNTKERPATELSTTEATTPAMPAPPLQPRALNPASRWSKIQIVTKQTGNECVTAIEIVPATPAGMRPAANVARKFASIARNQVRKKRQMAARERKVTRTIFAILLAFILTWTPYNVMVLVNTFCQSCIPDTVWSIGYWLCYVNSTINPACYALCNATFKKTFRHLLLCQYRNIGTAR
Put plainly: Positive allosteric modulation of human M4 receptor expressed in CHO cells co-expressing Gqi5 assessed as increase in acetylcholine-induced calcium mobilization. On the technique in general: A change in cytosolic calcium serves as a functional read-out for many receptors and channels.

In data set [2] the target is T2, Muscarinic acetylcholine receptor M4 (Homo sapiens) (UniProt P08173).
T2 sequence (whole entry): T1 sequence (P08173 whole entry)
Put plainly: Positive allosteric modulation of human M4 receptor expressed in CHO cells co-expressing Gqi5 assessed as increase in acetylcholine-induced calcium mobilization relative to acetylcholine. In kind it is functional, cell-based. A digest of the protocol:
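Calcium mobilization in CHO cells stably co-expressing hM4 and Gqi5, tested in the presence of a fixed EC20 concentration of acetylcholine. Values are means of three independent experiments, each run in triplicate.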

For data set [3], the target named is Cytochrome P450 3A4 (Homo sapiens, UniProt P08684). Put plainly: Inhibition of CYP3A4 (unknown origin). In kind it is ADME.
In data set [4] the target is T3, Cytochrome P450 2D6 (Homo sapiens, UniProt P10635). Put plainly: Inhibition of CYP2D6 (unknown origin). In kind it is ADME.
In data set [5] the target is T4, Cytochrome P450 2C9 (Homo sapiens, UniProt P11712). Nature of the data set: Inhibition of CYP2C9 (unknown origin). In kind it is ADME.
Data set [6] addresses T5, Muscarinic acetylcholine receptor M4 (Rattus norvegicus) (UniProt P08485).
T5 sequence (whole entry): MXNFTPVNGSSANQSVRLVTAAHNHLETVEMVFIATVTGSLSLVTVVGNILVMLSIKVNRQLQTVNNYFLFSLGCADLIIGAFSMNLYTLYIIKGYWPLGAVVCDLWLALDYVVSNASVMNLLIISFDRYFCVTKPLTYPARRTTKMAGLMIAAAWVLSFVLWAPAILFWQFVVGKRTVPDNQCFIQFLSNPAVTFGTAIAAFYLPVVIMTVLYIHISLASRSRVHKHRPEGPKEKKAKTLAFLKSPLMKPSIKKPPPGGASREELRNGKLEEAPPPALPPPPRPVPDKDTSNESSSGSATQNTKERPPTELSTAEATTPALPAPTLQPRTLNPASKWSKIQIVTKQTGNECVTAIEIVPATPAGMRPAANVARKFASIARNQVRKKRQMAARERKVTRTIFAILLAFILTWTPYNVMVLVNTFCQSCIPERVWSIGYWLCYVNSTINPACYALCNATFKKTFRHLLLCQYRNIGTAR
Put plainly: Activity at rat M4 receptor assessed as acetylcholine-induced calcium mobilization. In kind it is functional. In outline: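 Ca2+ mobilization read-out. Acetylcholine concentration-response curves were run in the presence of the PAM to measure the fold-shift. An operational model was fitted to derive the PAM's affinity (KB) and cooperativity (αβ).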

The species entered for data set [7] is Macaca fascicularis. Nature of the data set: Activity at cynomolgus monkey M4 receptor assessed as acetylcholine-induced calcium mobilization.
Data set [8] addresses T2, Muscarinic acetylcholine receptor M4 (Homo sapiens). Nature of the data set: Activity at human M4 receptor assessed as acetylcholine-induced calcium mobilization. In kind it is functional.
Data set [9] relates to Rattus norvegicus. Nature of the data set: Reversal of amphetamine-induced hyperlocomotion in Sprague-Dawley rat at 0.03 mg/kg, po pretreated 30 mins post habituation in the chamber followed by amphetamine injection after 30 mins measured after 60 mins. In kind it is functional. In outline: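 Male Sprague-Dawley rats, n = 6–24 per dose group, were habituated in the chamber for 30 min. The compound or vehicle (10% tween-80 in water, v/v) was then given orally. Amphetamine 0.75 mg/kg was injected subcutaneously 30 min later. Total ambulations over t = 60–120 min gave % reversal of AHL, reported as mean ± SEM.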

In data set [10] the test system is Rattus norvegicus. Nature of the data set: Reversal of amphetamine-induced hyperlocomotion in Sprague-Dawley rat assessed as plasma concentration required for the effect at 3 mg/kg, po pretreated 30 mins post habituation in the chamber followed by amphetamine injection after 30 mins measured at 1.5 hrs post dose. In kind it is functional, organism-based. A digest of the protocol: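 Rat AHL study: oral dosing 30 min after chamber habituation, then amphetamine 0.75 mg/kg s.c. 30 min later. Terminal plasma concentrations in the study animals were measured 1.5 hr after compound administration. From these, an in vivo plasma EC50 was derived, both total and unbound.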

The target of data set [11] is T3, Cytochrome P450 2D6. Put plainly: Time-dependent inhibition of CYP2D6 (unknown origin). In kind it is ADME.
The target in data set [12] is T4, Cytochrome P450 2C9. Put plainly: Time-dependent inhibition of CYP2C9 (unknown origin). In kind it is ADME.
Data set [13] addresses Cytochrome P450 2C19 (Homo sapiens, UniProt P33261). Nature of the data set: Time-dependent inhibition of CYP2C19 (unknown origin). In kind it is ADME.
Data set [14] can be described thus: Clearance in iv or po dosed Sprague-Dawley rat. In kind it is ADME, organism-based. The settings on record: in vivo. A digest of the protocol:
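IV and PO pharmacokinetics in male Sprague-Dawley rats, n = 1–3. The oral dose was a 2–3 mg/kg solution. Plasma clearance, Vss and oral bioavailability were determined.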

Data set [15] deals with Canis familiaris. Put plainly: Volume of distribution at steady state in iv or po dosed Mongrel dog. In kind it is ADME, organism-based, Canis lupus familiaris. Conditions: in vivo; call rule not given here. In outline: (§1)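 IV and PO pharmacokinetics in female mongrel dogs, n = 1–2. The oral dose was a 2–3 mg/kg solution. Vss and oral bioavailability were determined.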
For data set [16], the system named is Canis familiaris. Put plainly: Oral bioavailability in Mongrel dog at 2 to 3 mg/kg. In kind it is ADME, organism-based, Canis lupus familiaris. Conditions: in vivo. In outline:
as §1

Data set [17] is described as follows: Oral bioavailability in Mongrel dog at 2 mg/kg administered as suspension. Conditions: in vivo. In kind it is ADME, organism-based, Canis lupus familiaris. A digest of the protocol:
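Female mongrel dogs were dosed orally with a 2 mg/kg suspension in a low-excipient vehicle, and oral bioavailability was determined.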

Data set [18] is described as follows: Kinetic solubility of the compound in FaSSIF at pH 6.5 measured after 1 hr. In kind it is physicochemical. Conditions: read-out: Kinetic_solubility.
The nature of data set [19]: Aqueous solubility of the compound at pH 7.4. In kind it is physicochemical. The settings on record: buffer.
In data set [20] the test system is Brain. Nature of the data set: Drug level in Sprague-Dawley rat brain at 0.03 mg/kg, po. The settings on record: in vivo, read-out: Drug uptake. In kind it is ADME, organism-based.
Data set [21] has as its system Brain. Nature of the data set: Drug level in Sprague-Dawley rat brain at 0.1 mg/kg, po. In kind it is ADME, organism-based. Conditions: in vivo, read-out: Drug uptake.
Data set [22] deals with Brain. Nature of the data set: Drug level in Sprague-Dawley rat brain at 1 mg/kg, po. In kind it is ADME, organism-based. The settings on record: in vivo, read-out: Drug uptake.
Data set [23] has as its system Brain. Put plainly: Drug level in Sprague-Dawley rat brain at 3 mg/kg, po. In kind it is ADME, organism-based. The settings on record: in vivo, read-out: Drug uptake.

T4 sequence (P11712 whole entry): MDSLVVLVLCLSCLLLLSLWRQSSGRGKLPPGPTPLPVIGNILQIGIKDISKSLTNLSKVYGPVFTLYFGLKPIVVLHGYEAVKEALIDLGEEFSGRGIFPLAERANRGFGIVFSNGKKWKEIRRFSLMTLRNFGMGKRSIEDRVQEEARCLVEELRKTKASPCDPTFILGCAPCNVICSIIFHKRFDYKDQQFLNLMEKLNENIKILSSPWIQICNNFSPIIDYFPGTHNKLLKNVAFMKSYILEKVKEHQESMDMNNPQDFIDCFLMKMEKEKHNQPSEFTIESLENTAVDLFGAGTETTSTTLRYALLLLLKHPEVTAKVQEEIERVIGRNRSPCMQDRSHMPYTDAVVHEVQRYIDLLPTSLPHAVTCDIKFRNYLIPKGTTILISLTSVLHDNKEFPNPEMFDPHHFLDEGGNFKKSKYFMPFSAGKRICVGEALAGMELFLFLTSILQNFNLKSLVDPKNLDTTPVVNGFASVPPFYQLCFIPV
T3 sequence (P10635 whole entry): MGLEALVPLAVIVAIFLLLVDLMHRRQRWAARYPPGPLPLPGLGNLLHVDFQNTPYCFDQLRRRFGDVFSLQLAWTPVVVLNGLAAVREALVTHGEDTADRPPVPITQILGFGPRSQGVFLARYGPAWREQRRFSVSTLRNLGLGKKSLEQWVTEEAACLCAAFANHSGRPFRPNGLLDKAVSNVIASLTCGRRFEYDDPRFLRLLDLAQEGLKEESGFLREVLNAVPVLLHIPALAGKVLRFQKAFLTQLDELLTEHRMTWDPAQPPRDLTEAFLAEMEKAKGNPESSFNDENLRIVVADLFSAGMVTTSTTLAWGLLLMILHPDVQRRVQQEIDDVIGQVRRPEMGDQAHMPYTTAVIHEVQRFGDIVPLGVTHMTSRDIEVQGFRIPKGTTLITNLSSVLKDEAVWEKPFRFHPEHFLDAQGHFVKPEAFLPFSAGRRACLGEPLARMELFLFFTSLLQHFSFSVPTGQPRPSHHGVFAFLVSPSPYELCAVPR
Cytochrome P450 3A4, sequence (P08684 whole entry): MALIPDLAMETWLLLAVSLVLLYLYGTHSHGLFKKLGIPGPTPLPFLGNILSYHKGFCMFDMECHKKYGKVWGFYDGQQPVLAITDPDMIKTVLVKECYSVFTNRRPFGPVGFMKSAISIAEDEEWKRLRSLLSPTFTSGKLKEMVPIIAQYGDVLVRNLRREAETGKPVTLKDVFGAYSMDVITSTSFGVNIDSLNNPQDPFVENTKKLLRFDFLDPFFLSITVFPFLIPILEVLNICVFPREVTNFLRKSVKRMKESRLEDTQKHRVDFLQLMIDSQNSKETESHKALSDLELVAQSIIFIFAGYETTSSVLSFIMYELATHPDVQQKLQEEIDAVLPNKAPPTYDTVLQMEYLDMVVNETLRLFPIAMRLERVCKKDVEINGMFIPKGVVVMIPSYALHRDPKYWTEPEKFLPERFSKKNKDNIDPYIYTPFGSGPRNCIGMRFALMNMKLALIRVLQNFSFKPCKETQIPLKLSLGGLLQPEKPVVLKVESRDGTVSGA
Cytochrome P450 2C19, sequence (P33261 whole entry): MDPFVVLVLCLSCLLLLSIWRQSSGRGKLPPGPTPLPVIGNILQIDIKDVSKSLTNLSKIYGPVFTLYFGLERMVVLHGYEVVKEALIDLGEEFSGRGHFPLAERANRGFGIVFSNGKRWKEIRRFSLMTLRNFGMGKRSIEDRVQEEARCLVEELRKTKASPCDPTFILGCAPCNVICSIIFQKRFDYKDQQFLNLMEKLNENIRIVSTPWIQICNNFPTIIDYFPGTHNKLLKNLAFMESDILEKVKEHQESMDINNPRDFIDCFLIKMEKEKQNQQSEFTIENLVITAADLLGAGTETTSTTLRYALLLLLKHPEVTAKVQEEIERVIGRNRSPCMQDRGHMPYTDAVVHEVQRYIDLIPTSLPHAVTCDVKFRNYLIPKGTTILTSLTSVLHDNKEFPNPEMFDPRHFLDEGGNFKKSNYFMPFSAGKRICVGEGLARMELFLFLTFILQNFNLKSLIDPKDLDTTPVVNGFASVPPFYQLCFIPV

For the compound `Cc1nnc2sc(C(=O)NC3CN(c4cccc(F)c4F)C3)c(N)c2c1C`, the half-maximal effective concentration (EC50) came to 19 nM in data set [1] and 74 nM in data set [10] (Rattus norvegicus, Sprague-Dawley). Besides, the %max in data set [2] came out at 88%. The IC50 in data set [3] is 11000 nM; in data set [4], 14000 nM; in data set [5] it was 3800 nM. The values for the Kb in data set [6], in data set [7] and in data set [8] were 120 nM, 890 nM and 2000 nM, respectively. For the same compound, the Activity in data set [9] came to 18%. Further, the fEC50 in data set [10] was determined as 0.66 nM. In addition, the TDI result in [11], in data set [12] and in [13] was “Not Active” each time. This compound came in with a clearance in [14] of 16 mL/min/kg. The Vdss in [15] is 1.6 L/kg. The F in data set [16] came out at 20%. This compound gave a bioavailability in [17] of 11%. The solubility kinetic at 1 h in data set [18] was found to be 15 µg/mL (≈ 38.5 µM). Also, in data set [19], the solubility came to 1.8 µM (≈ 0.701 µg/mL). The concentration in data set [20] is 4.6 nM; in data set [21], 9.9 nM; in data set [22], 140 nM; in data set [23], 510 nM.
